From ChEMBL document CHEMBL1148700, “Synthesis and identification of [1,2,4]thiadiazole derivatives as a new series of potent and orally active dual agonists of peroxisome proliferator-activated receptors alpha and delta” (J Med Chem, 2007)
Values joined by “and” are separate entries in the source; they are usually repeats but may differ in a detail not shown here. Equal entries are not always repeated. Active and inactive are the calls of the source. No cut-off for these calls is given here.

Key:
[1] = Bioavailability in rat at 3 mg/kg, po; assay type: ADME, organism-based; details: in vivo
In short: (§1)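 Heparinized orbital-sinus blood was collected; plasma was precipitated with acetonitrile plus internal standard and quantified by LC-MS-MS using calibration standards prepared in plasma.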

[2] = Tmax in rat at 3 mg/kg, po; assay type: ADME, organism-based; design: dose 3 mg/kg, route oral; details: in vivo; in short: as §1
Mus musculus [3] = experiment: Effect on lipid homeostasis in human apoA1 transgenic mouse assessed as decrease in triglyceride level at 3 mg/kg, po after 7 days; assay type: functional; design: scale not given: the % may be the effect or the level left
In short: (§2)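 Male human apoA1 transgenic mice were given 3 mg/kg orally as a 0.5% methylcellulose suspension for 7 days. Serum HDL-C, triglyceride and free fatty acids were sampled under fed conditions and measured on a COBAS Mira Plus analyzer. n = 8/group; one-way ANOVA with Dunnett's test vs vehicle control.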

Mus musculus [4] = experiment: Effect on lipid homeostasis in C57BL/6J Lepob mouse assessed as decrease in serum triglyceride levels at 1 mg/kg, po after 11 days; assay type: functional; design: scale not given: the % may be the effect or the level left
In short: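 Seven-week-old female ob/ob (C57BL/6J-Lepob) mice were dosed orally with a 0.5% methylcellulose suspension for 11 days. Serum TG, glucose and FFA were taken under fed conditions and measured on a COBAS Mira Plus analyzer, and liver was weighed. Mean ± SEM, n = 8; one-way ANOVA with Dunnett's test vs vehicle.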

[5] = target: T1, Bile acid receptor (Homo sapiens) (UniProt Q96RI1); experiment: Effect on FXR
T1 sequence (whole entry): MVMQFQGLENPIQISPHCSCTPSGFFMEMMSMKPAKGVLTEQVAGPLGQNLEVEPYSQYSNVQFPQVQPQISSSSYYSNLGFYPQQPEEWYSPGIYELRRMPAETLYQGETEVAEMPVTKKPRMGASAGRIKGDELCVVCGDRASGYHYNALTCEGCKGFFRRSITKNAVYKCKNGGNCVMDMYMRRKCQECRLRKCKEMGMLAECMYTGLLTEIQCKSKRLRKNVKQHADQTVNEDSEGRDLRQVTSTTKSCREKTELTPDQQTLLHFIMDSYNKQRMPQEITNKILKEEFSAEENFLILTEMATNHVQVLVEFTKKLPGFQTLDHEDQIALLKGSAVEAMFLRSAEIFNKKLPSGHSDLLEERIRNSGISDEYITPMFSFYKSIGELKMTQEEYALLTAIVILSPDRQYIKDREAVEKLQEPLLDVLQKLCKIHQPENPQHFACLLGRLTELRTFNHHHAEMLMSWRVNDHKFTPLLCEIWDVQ

Mus musculus [6] = experiment: Effect on lipid homeostasis in human apoA1 transgenic mouse assessed as decrease in free fatty acid levels at 3 mg/kg, po after 7 days; assay type: functional; design: scale not given: the % may be the effect or the level left; in short: as §2
[7] = target: T2, Peroxisome proliferator-activated receptor alpha (Mus musculus, UniProt P23204); experiment: Efficacy on PPARalpha in mouse by HD assay
T2 sequence (P23204 whole entry): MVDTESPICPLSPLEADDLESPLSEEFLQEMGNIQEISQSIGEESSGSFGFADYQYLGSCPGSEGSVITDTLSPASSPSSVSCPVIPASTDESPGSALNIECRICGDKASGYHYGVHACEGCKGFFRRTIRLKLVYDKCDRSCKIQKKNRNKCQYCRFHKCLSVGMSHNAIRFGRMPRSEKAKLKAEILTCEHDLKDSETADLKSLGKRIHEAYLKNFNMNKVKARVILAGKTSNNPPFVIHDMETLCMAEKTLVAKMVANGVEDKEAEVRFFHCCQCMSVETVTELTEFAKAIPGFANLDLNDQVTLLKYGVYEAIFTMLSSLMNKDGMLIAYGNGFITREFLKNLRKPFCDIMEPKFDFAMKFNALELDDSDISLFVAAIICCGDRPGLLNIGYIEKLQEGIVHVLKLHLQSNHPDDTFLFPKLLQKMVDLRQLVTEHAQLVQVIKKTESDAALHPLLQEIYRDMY

Rattus norvegicus [8] = experiment: Increase in serum HDL-C levels in hypercholesterolemic Sprague-Dawley rat at 0.1 to 3 mg/kg/day, po after 8 days; assay type: functional, organism-based
In short: (§3)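 Male Sprague-Dawley rats (275-325 g) were fed a high-cholesterol atherogenic diet for 6 days before and throughout treatment; lean controls got normal chow plus vehicle. Drug in 0.5% Methocel was given orally at 10 mL/kg once daily for 8 days. On day 9, retro-orbital blood was taken under CO2/O2 anesthesia and serum lipids measured on a COBAS analyzer. n = 8/group; one-way ANOVA with Dunnett's test.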

[9] = AUC in rat at 3 mg/kg; assay type: ADME, organism-based; design: dose 3 mg/kg; details: plasma
Rattus norvegicus [10] = experiment: Decrease in serum LDL-C levels in hypercholesterolemic Sprague-Dawley rat at 0.1 to 3 mg/kg/day, po after 8 days; assay type: functional, organism-based; in short: as §3
[11] = Cmax in rat at 3 mg/kg, po; assay type: ADME, organism-based; design: dose 3 mg/kg, route oral; details: in vivo; in short: as §1
[12] = target: Retinoic acid receptor (Homo sapiens) (UniProt P13631+P10826+P10276); experiment: Effect on RAR; assay type: protein assay
Chain of Retinoic acid receptor (Homo sapiens) (P10276 whole entry, looked up, the tested form may be a part): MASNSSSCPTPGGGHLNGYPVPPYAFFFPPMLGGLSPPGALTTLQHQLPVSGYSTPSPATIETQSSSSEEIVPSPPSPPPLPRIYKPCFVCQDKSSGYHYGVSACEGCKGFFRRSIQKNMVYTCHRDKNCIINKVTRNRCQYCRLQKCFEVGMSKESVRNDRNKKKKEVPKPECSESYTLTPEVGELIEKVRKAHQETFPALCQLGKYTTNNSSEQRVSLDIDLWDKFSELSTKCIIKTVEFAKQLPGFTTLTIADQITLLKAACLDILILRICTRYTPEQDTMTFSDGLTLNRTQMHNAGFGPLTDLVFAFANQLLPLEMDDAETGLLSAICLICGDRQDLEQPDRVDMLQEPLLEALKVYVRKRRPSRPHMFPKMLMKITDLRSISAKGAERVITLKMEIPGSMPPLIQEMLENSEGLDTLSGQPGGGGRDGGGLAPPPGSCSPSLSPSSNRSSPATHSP
Chain of Retinoic acid receptor (Homo sapiens) (P10826 whole entry, looked up, the tested form may be a part): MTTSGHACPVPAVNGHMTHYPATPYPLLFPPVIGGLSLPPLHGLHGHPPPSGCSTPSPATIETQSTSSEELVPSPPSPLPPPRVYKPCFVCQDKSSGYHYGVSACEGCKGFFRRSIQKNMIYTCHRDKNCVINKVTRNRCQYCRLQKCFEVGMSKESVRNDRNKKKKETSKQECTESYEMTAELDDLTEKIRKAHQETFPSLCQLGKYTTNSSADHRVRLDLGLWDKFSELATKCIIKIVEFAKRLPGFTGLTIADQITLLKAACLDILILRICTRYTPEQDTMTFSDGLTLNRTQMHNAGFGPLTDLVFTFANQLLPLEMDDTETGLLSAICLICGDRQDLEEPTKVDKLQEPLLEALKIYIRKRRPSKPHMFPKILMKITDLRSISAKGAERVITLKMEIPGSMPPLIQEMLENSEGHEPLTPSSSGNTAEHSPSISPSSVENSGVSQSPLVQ
Chain of Retinoic acid receptor (Homo sapiens) (P13631 whole entry, looked up, the tested form may be a part): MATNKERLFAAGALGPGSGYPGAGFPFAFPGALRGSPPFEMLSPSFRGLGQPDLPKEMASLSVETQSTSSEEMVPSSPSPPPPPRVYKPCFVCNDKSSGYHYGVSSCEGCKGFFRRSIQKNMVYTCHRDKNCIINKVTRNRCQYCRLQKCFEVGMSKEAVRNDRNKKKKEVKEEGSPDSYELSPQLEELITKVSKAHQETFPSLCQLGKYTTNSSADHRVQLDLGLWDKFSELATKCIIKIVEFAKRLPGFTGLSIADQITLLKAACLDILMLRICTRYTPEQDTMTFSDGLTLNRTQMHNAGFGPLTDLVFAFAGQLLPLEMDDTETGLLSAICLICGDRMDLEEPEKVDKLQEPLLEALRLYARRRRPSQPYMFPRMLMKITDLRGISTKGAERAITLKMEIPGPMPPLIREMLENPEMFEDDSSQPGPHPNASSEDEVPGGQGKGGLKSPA

[13] = target: T3, Peroxisome proliferator-activated receptor alpha (Homo sapiens) (UniProt Q07869); experiment: Agonist activity at PPARalpha expressed in HEK293 cells by measuring Gal4 luciferase reporter activity relative to (S)-2- {2-[1-Ethyl-3-(4-trifluoromethoxyphenyl)ureido] indan-5-ylsulfanyl}-2- methylpropionic acid; assay type: functional, cell-based
T3 sequence (whole entry): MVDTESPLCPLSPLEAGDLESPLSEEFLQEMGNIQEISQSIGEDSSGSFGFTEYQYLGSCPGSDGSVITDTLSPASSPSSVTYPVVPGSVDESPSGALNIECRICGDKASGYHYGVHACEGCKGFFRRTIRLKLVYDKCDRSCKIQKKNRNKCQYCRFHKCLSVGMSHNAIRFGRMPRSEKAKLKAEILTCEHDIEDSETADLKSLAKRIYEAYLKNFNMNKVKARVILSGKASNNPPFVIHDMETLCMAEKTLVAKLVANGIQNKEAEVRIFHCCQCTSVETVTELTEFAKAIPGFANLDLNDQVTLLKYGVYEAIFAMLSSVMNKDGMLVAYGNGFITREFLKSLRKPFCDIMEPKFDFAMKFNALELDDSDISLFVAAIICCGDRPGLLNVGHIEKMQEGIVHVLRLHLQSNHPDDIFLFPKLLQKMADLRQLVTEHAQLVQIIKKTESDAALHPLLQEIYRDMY
In short: (§4)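 HEK293 cells grown in DMEM/F-12 with 10% FBS and glutamine, cotransfected with a PPARα ligand-binding domain-Gal4 chimera and a Gal4-luciferase reporter. Next day switched to 5% charcoal-treated FBS medium, replated after 6 h at 50 000 cells/well, and cultured overnight. Compound or vehicle (0.1% DMSO) added for 24 h at 37 °C. Luciferase read by Steady-Glo; percent efficacy given relative to a reference PPARα agonist.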

Mus musculus [14] = experiment: Effect on lipid homeostasis in human apoA1 transgenic mouse assessed as increase in HDL-C levels at 3 mg/kg, po after 7 days; assay type: functional; in short: as §2
[15] = target: T4, Peroxisome proliferator-activated receptor gamma (Homo sapiens, UniProt P37231); experiment: Agonist activity at PPARgamma expressed in HEK293 cells by measuring Gal4 luciferase reporter activity; assay type: functional, cell-based
T4 sequence (P37231 whole entry): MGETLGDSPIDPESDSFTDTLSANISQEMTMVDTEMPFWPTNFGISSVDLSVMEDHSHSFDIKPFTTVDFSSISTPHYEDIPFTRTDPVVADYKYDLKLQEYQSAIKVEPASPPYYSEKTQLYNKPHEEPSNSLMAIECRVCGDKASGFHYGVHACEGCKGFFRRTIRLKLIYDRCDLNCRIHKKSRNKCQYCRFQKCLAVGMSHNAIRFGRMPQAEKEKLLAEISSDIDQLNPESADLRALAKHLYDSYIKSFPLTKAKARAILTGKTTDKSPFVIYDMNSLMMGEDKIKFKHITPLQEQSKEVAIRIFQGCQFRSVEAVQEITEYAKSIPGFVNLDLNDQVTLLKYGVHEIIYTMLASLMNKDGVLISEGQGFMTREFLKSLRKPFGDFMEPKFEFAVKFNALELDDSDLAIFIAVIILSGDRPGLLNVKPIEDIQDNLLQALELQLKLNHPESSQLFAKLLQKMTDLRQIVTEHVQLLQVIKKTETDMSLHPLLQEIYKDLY

[16] = target: Retinoid X receptor (Homo sapiens) (UniProt P28702+P48443+P19793); experiment: Effect on RXR; assay type: protein assay
Chain of Retinoid X receptor (Homo sapiens) (P19793 whole entry, looked up): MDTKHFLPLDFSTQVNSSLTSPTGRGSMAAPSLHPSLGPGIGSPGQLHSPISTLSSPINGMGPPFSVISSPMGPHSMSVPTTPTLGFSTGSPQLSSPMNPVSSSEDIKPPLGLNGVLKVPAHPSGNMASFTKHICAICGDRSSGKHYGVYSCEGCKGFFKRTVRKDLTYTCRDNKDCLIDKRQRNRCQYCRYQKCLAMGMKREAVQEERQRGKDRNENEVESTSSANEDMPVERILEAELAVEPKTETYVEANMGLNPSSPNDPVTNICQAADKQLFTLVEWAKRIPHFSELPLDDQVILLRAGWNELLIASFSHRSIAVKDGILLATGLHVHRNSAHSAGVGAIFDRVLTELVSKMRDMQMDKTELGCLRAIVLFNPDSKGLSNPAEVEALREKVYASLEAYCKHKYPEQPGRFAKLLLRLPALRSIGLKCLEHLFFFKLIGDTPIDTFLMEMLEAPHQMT
Chain of Retinoid X receptor (Homo sapiens) (P28702 whole entry, looked up): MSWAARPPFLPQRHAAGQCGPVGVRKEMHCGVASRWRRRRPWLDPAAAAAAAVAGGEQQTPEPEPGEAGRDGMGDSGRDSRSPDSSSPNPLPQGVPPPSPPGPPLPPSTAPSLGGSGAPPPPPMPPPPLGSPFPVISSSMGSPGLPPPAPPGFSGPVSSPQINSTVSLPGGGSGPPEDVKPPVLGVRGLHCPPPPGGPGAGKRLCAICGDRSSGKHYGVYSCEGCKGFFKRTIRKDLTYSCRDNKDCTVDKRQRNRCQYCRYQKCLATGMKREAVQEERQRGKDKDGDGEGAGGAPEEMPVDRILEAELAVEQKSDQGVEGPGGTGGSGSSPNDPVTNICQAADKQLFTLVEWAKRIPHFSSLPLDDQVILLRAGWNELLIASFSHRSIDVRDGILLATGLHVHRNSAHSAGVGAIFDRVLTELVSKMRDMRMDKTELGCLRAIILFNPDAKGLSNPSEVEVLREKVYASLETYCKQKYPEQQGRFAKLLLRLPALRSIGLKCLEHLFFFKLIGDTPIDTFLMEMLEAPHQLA
Chain of Retinoid X receptor (Homo sapiens) (P48443 whole entry, looked up): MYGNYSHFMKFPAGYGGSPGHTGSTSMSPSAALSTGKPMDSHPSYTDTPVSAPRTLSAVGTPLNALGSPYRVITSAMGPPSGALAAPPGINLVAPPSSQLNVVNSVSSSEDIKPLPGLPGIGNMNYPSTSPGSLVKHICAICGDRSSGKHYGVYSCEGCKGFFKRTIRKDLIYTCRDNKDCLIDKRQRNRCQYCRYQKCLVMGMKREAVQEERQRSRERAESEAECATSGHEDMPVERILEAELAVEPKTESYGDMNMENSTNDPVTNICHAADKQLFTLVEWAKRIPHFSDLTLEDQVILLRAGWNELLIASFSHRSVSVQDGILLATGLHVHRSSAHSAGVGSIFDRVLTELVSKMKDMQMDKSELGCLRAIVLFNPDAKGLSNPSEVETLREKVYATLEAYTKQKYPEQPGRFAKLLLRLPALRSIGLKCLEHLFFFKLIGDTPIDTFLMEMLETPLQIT

[17] = Clearance in rat at 3 mg/kg; assay type: ADME, organism-based; design: dose 3 mg/kg; details: in vivo
In short: (§5)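 Rats given 3 mg/kg; IV formulation was a solution in 10% w/v Solutol in 5% dextrose in water (D5W). Blood was drawn by orbital sinus puncture into heparinized tubes. Plasma was protein-precipitated with acetonitrile containing internal standard, centrifuged at 5000g for 3 min and analysed by LC-MS-MS against plasma calibration standards.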

[18] = Half life in rat at 3 mg/kg; assay type: ADME, organism-based; design: dose 3 mg/kg; details: in vivo; in short: as §5
[19] = target: Liver X receptor (Homo sapiens) (UniProt Q13133+P55055); experiment: Effect on LXR; assay type: protein assay
Homo sapiens = species: Homo sapiens; experiment: Selectivity for PPARdelta over PPARalpha
[20] = target: T5, Peroxisome proliferator-activated receptor delta (Homo sapiens, UniProt Q03181); experiment: Agonist activity at PPARdelta expressed in HEK293 cells by measuring Gal4 luciferase reporter activity; assay type: functional, cell-based
T5 sequence (Q03181 whole entry): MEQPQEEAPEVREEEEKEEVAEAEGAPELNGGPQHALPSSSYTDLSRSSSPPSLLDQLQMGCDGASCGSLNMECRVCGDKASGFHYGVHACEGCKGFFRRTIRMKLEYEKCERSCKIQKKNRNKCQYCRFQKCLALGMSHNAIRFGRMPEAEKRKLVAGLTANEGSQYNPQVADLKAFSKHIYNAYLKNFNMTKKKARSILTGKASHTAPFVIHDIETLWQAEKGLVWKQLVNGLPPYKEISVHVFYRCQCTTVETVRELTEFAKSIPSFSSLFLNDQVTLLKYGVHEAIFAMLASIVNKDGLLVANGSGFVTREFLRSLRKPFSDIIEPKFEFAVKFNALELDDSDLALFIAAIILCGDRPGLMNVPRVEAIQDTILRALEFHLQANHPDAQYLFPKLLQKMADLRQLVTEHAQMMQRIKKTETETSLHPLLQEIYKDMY

[21] = target: T6, Peroxisome proliferator-activated receptor alpha (Homo sapiens, UniProt Q07869); experiment: Agonist activity at PPARalpha expressed in HEK293 cells by measuring Gal4 luciferase reporter activity; assay type: functional, cell-based; in short: as §4
T6 sequence (Q07869 whole entry): T3 sequence (whole entry)

Cc1cc(SCc2nc(-c3ccc(OC(F)(F)F)cc3)ns2)ccc1OC(C)(C)C(=O)O
bioavailability [1]: 96% | Tmax [2]: 0.8 h | Activity (Mus musculus [3]): 85% | Activity (Mus musculus [4]): 80% and 98.9 mg/dl | Activity [5]: inactive | Activity (Mus musculus [6]): 31% | EC50 [7]: 127 nM | Activity (Rattus norvegicus [8]): Active | AUC [9]: 22000 ng·h/mL | Activity (Rattus norvegicus [10]): Active | Cmax [11]: 6680 ng/mL | Activity [12]: inactive | Activity [13]: 44% | Activity (Mus musculus [14]): 74% | EC50 [15]: > 3000 nM | Activity [16]: inactive | clearance [17]: 2.2 mL/min/kg | half-life [18]: 5.3 h | Activity [19]: inactive

Cc1cc(SCc2nsc(-c3ccc(C(F)(F)F)cc3)n2)ccc1OC(C)(C)C(=O)O
Activity [13]: 38%

Cc1cc(SCc2nc(-c3ccc(C(F)(F)F)cc3)ns2)ccc1OCC(=O)O
Selectivity ratio (Homo sapiens): 47 | Activity [13]: 42% | EC50 [15]: > 3000 nM

Cc1cc(SCc2nc(-c3ccc(OC(F)(F)F)cc3)ns2)ccc1OC1(C(=O)O)CCCC1
Activity [13]: 31%

Cc1cc(OCc2nc(-c3ccc(OC(F)(F)F)cc3)ns2)ccc1OC(C)(C)C(=O)O
EC50 [20]: 12 nM | Activity [13]: 80%

Cc1cc(SCc2nsc(-c3ccc(OC(F)(F)F)cc3)n2)ccc1OC(C)(C)C(=O)O
Activity [13]: 47% | EC50 [15]: > 3000 nM

Cc1cc(SCc2nc(-c3ccc(C(C)(C)C)cc3)ns2)ccc1OC(C)(C)C(=O)O
Activity [13]: 64%

Cc1cc(OCc2nc(-c3ccc(C(F)(F)F)cc3)ns2)ccc1OC(C)(C)C(=O)O
Activity [13]: 71%

Cc1cc(SCc2nc(-c3ccc(C(F)(F)F)cc3)ns2)ccc1OC(C)(C)C(=O)O
EC50 [20]: 6 nM | Activity [13]: 51% | EC50 [21]: 79 nM

Cc1cc(SCc2nc(-c3ccc(Cl)cc3)ns2)ccc1OC(C)(C)C(=O)O
Activity [13]: 38%
